Results: ChEMBL document CHEMBL3877306, “Triazole Ureas Act as Diacylglycerol Lipase Inhibitors and Prevent Fasting-Induced Refeeding” (J Med Chem, 2017)
Activity calls are given as the source filed them. No cut-off for these calls is given here.

Columns and labels:
Mus musculus [1] = assay: Inhibition of fasting-induced refeeding in 18 hrs fasted C57Bl/6J mouse at 50 mg/kg, ip administered as single dose 30 mins prior to refeeding measured up to 16 hrs; format: functional, organism-based
Mus musculus [2] = assay: Ex vivo inhibition of FP-TAMRA probe binding to carboxylesterase in mouse liver at 3 to 50 mg/kg, ip after 4 hrs by gel-based competitive activity based protein profiling assay; format: functional, organism-based
Mus musculus [3] = assay: Toxicity in 18 hrs fasted C57Bl/6J mouse model of fasting-induced refeeding assessed as hypolocomotion at 50 mg/kg, ip administered as single dose 30 mins prior to refeeding measured after 24 hrs; format: organism-based; conditions: in vivo
[4] = molecular target: T1, Diacylglycerol lipase-beta (Mus musculus, UniProt Q91WC9); assay: Inhibition of recombinant mouse DAGLbeta expressed in HEK293T cell membranes using PNP butyrate as substrate by colorimetric assay; parameters: species or system HEK-293T
T1 sequence (Q91WC9 whole entry): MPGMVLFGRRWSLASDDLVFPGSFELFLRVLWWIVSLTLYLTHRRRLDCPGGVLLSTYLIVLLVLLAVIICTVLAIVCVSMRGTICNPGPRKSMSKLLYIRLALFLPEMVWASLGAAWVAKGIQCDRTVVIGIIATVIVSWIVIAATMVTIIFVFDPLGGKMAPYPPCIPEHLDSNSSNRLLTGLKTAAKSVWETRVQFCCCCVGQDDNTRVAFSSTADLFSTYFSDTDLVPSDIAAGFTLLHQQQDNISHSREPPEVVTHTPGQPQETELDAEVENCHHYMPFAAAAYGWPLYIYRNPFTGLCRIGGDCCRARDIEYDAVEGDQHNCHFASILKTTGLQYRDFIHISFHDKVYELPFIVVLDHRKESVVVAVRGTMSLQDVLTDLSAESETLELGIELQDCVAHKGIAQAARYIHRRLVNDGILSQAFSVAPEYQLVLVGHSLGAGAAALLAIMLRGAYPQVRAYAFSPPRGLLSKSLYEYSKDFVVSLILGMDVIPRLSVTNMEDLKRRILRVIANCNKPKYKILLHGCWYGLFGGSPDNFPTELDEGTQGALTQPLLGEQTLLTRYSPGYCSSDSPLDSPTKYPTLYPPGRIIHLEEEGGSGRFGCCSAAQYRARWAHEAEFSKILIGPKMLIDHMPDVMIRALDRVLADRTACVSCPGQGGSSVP
Outline: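 Membranes from HEK293T cells transiently transfected with mouse DAGLβ. Activity was read colorimetrically as hydrolysis of para-nitrophenylbutyrate surrogate substrate over a concentration range of inhibitor. n = 4, mean ± SEM.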

[5] = molecular target: T2, Monoacylglycerol lipase ABHD6 (Homo sapiens, UniProt Q9BV23); assay: Inhibition of human ABHD6 using 2-AG as natural substrate by fluorescence based assay
T2 sequence (Q9BV23 whole entry): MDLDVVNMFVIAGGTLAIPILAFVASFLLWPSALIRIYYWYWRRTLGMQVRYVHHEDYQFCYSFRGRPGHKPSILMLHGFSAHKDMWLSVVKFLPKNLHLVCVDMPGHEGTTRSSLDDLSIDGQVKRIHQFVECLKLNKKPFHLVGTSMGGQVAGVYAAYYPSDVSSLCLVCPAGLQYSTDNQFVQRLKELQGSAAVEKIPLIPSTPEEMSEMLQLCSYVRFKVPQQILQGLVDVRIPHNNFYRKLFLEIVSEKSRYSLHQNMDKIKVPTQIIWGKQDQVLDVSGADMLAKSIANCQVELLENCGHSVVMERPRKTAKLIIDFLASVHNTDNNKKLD
Outline: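 Coupled fluorescence assay: 2-AG hydrolysis detected via glycerol kinase, glycerol-3-phosphate oxidase and HRP (0.2 U/mL each), 0.125 mM ATP and 10 µM Amplifu Red. Conditions: 25 µM 2-AG, 0.5% acetonitrile, 5% DMSO, ABHD6 membrane protein 40 µg/mL final. n = 4.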

[6] = molecular target: T3, Diacylglycerol lipase-alpha (Homo sapiens, UniProt Q9Y4D2); assay: Inhibition of full length recombinant human DAGLalpha expressed in HEK293T cell membranes using PNP butyrate as substrate by colorimetric assay; parameters: species or system HEK-293T
T3 sequence (Q9Y4D2 whole entry): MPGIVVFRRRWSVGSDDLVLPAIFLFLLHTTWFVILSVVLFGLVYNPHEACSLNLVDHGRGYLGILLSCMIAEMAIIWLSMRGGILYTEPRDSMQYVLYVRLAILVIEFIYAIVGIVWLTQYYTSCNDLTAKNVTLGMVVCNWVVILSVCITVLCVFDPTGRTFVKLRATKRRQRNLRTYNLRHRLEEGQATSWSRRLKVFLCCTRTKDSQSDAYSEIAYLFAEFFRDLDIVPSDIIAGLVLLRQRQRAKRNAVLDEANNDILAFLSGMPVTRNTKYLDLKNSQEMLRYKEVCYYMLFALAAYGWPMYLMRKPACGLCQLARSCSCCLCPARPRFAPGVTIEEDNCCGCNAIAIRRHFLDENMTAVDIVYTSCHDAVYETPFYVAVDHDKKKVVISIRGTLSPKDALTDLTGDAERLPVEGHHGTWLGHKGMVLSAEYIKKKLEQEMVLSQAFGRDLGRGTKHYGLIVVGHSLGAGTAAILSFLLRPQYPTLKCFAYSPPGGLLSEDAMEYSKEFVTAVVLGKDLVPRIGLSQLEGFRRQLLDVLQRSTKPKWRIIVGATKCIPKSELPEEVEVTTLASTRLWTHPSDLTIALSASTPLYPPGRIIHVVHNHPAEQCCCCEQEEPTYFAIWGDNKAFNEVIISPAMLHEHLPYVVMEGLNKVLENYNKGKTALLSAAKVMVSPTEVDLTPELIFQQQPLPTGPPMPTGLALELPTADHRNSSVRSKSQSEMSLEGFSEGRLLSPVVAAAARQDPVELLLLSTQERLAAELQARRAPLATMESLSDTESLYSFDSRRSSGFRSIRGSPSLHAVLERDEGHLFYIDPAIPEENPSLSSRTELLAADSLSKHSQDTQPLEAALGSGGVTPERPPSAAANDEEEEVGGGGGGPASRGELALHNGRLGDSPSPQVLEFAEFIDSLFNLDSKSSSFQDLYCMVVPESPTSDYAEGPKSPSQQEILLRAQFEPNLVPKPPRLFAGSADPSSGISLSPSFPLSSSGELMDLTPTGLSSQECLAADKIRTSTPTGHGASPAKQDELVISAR
Outline: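 Membranes from HEK293T cells transiently transfected with human DAGLα (PEI transfection, harvested at 72 h), used at 0.05 µg/µL final protein in 50 mM HEPES pH 7.2. Activity was read colorimetrically from para-nitrophenylbutyrate hydrolysis. n = 4, mean ± SEM.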

[7] = molecular target: T3, Diacylglycerol lipase-alpha; assay: Inhibition of recombinant human DAGLalpha expressed in HEK293T cell membranes overexpressing MAGL using natural substrate 1-stearoyl-2-arachidonoly-sn-glycerol by fluorescence based assay; parameters: species or system HEK-293T
Outline: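 Real-time coupled fluorescence readout of glycerol release from hDAGLα-transfected HEK293T membranes (50 µg/mL final protein) with 100 µM SAG substrate. Added: 5 µg/mL MAGL-overexpressing membranes, 0.0075% (w/v) Triton X-100, 0.2 U/mL each glycerol kinase, glycerol-3-phosphate oxidase and HRP, 0.125 mM ATP, 10 µM Amplifu Red, 5% DMSO. n = 4.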

[8] = molecular target: T4, Diacylglycerol lipase-alpha (Mus musculus, UniProt Q6WQJ1); assay: Inhibition of MB064 probe binding to DAGLalpha in mouse brain membrane proteome preincubated for 30 mins followed by MB064 probe addition measured after 20 mins by gel-based competitive activity based protein profiling assay; format: cell membranes
T4 sequence (Q6WQJ1 whole entry): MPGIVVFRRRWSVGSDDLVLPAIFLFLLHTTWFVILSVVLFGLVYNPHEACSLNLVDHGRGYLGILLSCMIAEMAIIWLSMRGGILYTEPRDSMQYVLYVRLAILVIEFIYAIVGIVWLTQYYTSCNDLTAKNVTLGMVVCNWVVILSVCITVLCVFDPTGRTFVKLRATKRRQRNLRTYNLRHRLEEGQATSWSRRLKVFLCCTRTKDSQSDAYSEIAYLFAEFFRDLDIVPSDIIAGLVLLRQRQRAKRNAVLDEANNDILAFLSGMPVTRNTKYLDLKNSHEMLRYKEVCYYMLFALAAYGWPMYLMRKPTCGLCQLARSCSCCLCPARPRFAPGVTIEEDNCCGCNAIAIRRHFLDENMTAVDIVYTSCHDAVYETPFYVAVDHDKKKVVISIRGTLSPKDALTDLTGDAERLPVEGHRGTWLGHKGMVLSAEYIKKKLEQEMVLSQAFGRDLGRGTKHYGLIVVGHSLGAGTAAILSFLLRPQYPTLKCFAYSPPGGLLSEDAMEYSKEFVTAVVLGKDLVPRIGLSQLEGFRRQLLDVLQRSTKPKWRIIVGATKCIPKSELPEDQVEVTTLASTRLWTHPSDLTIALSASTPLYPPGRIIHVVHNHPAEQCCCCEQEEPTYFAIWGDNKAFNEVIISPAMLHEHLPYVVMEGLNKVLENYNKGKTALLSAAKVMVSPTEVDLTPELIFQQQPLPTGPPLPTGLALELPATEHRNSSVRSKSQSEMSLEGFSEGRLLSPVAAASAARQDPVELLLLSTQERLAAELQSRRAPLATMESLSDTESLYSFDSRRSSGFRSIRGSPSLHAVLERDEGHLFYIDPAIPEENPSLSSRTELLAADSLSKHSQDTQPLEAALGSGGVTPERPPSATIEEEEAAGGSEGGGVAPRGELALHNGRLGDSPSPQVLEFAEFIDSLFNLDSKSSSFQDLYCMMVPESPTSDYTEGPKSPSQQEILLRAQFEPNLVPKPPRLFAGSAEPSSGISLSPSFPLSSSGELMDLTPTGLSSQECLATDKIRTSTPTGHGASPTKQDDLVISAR
Outline: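 Mouse brain membrane proteome (2 mg/mL) preincubated with inhibitor or DMSO vehicle for 30 min at r.t., then labelled with MB064 at 250 nM final for 20 min at r.t. and quenched in Laemmli buffer. Fluorescent bands were quantified against vehicle set to 100%, and IC50 was taken from a variable-slope log(inhibitor) vs normalized response fit. n = 3.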

[9] = molecular target: T5, Diacylglycerol lipase-beta (Homo sapiens) (UniProt Q8NCG7); assay: Inhibition of DH379 probe binding to full length recombinant human DAGLbeta expressed in HEK293T cell membranes at 0.1 to 10000 nM after 30 mins by gel-based competitive activity based protein profiling assay; conditions: HEK-293T
T5 sequence (whole entry): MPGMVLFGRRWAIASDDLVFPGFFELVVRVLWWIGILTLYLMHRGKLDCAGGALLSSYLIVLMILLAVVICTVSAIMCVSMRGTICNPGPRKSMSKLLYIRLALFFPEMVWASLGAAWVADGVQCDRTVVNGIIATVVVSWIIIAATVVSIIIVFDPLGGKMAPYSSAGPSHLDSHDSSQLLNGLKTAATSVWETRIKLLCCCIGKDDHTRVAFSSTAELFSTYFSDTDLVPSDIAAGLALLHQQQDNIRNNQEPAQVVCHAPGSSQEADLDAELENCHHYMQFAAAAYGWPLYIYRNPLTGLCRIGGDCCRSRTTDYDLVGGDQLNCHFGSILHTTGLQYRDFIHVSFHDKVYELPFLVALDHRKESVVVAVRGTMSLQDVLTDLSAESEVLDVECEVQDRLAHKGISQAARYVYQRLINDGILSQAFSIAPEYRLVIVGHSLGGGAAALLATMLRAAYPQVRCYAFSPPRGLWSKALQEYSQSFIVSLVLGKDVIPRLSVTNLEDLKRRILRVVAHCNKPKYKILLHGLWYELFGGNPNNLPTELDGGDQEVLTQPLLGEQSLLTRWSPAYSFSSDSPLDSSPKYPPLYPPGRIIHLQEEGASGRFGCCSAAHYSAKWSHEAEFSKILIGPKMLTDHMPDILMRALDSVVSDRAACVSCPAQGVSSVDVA
Outline: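 HEK293T cells transiently transfected with full-length human DAGLβ cDNA (PEI:DNA 3:1), harvested at 72h; membrane fraction diluted to 1 mg/mL protein. Inhibitor-treated membranes were labelled with DAGL-tailored probe DH379 (1 μM, 30 min), then run on fluorescent SDS-PAGE. Band intensity was normalised to vehicle (100%), and IC50 was fitted to log(inhibitor) vs normalised response with variable slope; n = 3.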

[10] = molecular target: T6, Diacylglycerol lipase-alpha (Homo sapiens) (UniProt Q9Y4D2); assay: Inhibition of DH379 probe binding to full length recombinant human DAGLalpha expressed in HEK293T cell membranes at 0.1 to 10000 nM after 30 mins by gel-based competitive activity based protein profiling assay; conditions: HEK-293T
T6 sequence (whole entry): T3 sequence (Q9Y4D2 whole entry)
Outline: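 Membranes from HEK293T cells transiently transfected with human DAGLα were preincubated with inhibitor, then labelled with DAGL-tailored probe DH379 (1 μM, 30 min). Readout was fluorescent SDS gel. Band intensity was normalized to vehicle (100%) and fitted with a variable-slope dose-response curve. n = 3.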

| SMILES | IC50 [4] | IC50 [6] | IC50 [5] | other results |
| --- | --- | --- | --- | --- |
| C/C=C/C=O [CROTONALDEHYDE] | – | – | – | inhibition (Mus musculus [1]): Active; inhibition (Mus musculus [2]): Active; Activity (Mus musculus [3]): Toxic |
| O=C(N1CCCC[C@H]1Cc1ccccc1)n1cc(-c2ccc(-c3ccccc3)cc2)nn1 | – | 39.8 nM | 631 nM | IC50 [7]: 794 nM; IC50 [8]: 631 nM |
| C/C=C/[C@@H](O)C#N | – | – | – | inhibition (Mus musculus [1]): Active; inhibition (Mus musculus [2]): Active; Activity (Mus musculus [3]): Toxic |
| O=C(N1CCCC[C@@H]1Cc1ccccc1)n1cc(-c2ccc(-c3ccccc3)cc2)nn1 | – | 0.794 nM | 2.51 nM | IC50 [7]: 25.1 nM; IC50 [8]: 7.94 nM |

Continued, in another order:

| IC50 [4] | IC50 [6] | SMILES | IC50 [5] | other results |
| --- | --- | --- | --- | --- |
| 79.4 nM | 25.1 nM | O=C(N1CCCCC1Cc1ccccc1)n1cc(C(O)(c2ccccc2)c2ccccc2)nn1 (stereo unspecified) | 39.8 nM | – |
| 12.6 nM | 2.51 nM | O=C(N1CCCCC1Cc1ccccc1)n1ncc(C(O)(c2ccccc2)c2ccccc2)n1 (stereo unspecified) | 20 nM | inhibition [9]: Active; inhibition [10]: Active |
| 20000 nM | 20 nM | CCC1CCCCN1C(=O)n1cc(-c2ccc(-c3ccccc3)cc2)nn1 (stereo unspecified) | – | – |
| 12600 nM | 63.1 nM | CCC1CCCCN1C(=O)n1ncc(C(O)(c2ccccc2)c2ccccc2)n1 (stereo unspecified) | – | – |
